Data as given in ChEMBL document CHEMBL1156857, “N-Acetamideindolecarboxylic acid allosteric 'finger-loop' inhibitors of the hepatitis C virus NS5B polymerase: discovery and initial optimization studies” (Bioorg Med Chem Lett, 2010).
In brackets after ≈: the same amount, converted by molar mass.

Assays:
Hepatitis C virus = assay: Antiviral activity against Hepatitis C virus subtype 1b infected in human Huh7 cells assessed as inhibition of viral RNA replication; assay type: functional, organism-based, Hepacivirus hominis, genotype 1b, Huh-7; conditions: Hepatitis C virus, genotype 1b, Huh-7; read-out: EC50
Outline: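 Stable subgenomic HCV genotype 1b replicon in Huh-7 cells carrying a modified luciferase reporter. EC50 from duplicate or more determinations. Some inhibitors were also run in a 72 h replicon format, with HCV RNA normalized to total cellular RNA. Cytotoxicity checked as TC50.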

[1] = Inhibition of calf thymus DNA-directed RNA polymerase 2; design: species or system Bos taurus
[2] = (§1) Permeability from apical to basolateral side of the human Caco-2 cells at pH 7.4; assay type: ADME, cell-based; conditions: Caco-2, pH 7.4, read-out: permeability
Outline: (§2)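 Caco-2 permeability measured in the apical-to-basal direction at pH 7.4.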

[3] = Half life in human liver microsomes at 2 uM; assay type: ADME, Microsome
Outline: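 Human liver microsomes incubated with test compound at 2 µM. Stability reported as T1/2 in min.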

Cytochrome P450 3A4 = Cytochrome P450 3A4 (Homo sapiens, UniProt P08684); assay: Inhibition of CYP3A4; assay type: ADME
Sequence of Cytochrome P450 3A4 (P08684 whole entry): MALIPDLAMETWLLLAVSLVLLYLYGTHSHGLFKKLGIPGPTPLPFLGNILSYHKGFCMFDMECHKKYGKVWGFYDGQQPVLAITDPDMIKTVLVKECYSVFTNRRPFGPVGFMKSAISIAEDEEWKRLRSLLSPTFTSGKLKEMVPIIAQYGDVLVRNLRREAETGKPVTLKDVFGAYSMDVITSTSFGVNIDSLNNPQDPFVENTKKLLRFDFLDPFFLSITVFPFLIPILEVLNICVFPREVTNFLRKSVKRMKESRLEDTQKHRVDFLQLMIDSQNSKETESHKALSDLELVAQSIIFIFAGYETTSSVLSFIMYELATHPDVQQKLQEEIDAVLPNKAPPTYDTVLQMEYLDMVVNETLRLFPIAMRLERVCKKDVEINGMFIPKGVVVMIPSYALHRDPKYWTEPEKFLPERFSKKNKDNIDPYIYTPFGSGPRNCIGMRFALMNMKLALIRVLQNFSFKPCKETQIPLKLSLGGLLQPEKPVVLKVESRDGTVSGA
Outline: (§3)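 IC50s measured against CYP 1A2, 2C9, 2C19, 2D6 and 3A4 isozymes. The value reported is the lowest IC50, taken against the most sensitive isozyme.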

[4] = Inhibition of histidine-tagged HCV NS5Bdelta21 by scintillation proximity assay; design: species or system Hepacivirus hominis
Outline: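 Soluble truncated NS5B at 12 nM. Reaction contains 0.01% w/v BSA, with no dodecyl-β-D-maltoside or IGEPAL. Other conditions follow an earlier method. IC50 is the mean of duplicate experiments on two separate weighings.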

[5] = Lipophilicity, log D at pH 7.4; assay type: physicochemical; conditions: buffer
[6] = Equilibrium solubility at pH 7.2 with amorphous solid after 24 hrs by shake flask method; assay type: physicochemical; conditions: buffer
Cytochrome P450 2C19 = Cytochrome P450 2C19 (Homo sapiens, UniProt P33261); assay: Inhibition of CYP2C19; assay type: ADME; outline: as §3
Sequence of Cytochrome P450 2C19 (P33261 whole entry): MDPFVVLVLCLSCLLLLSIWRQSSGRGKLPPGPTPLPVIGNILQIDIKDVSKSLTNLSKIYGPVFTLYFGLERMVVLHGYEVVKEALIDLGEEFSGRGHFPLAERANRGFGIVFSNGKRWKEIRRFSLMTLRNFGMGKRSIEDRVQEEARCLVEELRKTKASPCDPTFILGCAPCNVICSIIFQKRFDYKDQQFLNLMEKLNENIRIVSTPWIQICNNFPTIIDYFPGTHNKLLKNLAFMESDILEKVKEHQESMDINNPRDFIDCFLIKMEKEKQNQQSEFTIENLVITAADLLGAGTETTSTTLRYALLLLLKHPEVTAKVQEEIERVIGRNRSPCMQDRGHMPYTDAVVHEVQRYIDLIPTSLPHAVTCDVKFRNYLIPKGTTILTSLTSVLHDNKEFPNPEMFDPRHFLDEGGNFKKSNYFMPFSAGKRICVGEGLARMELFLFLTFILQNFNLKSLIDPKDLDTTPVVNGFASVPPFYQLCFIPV

Caco-2 = assay: as §1; assay type: ADME, cell-based; conditions: caco-2, pH 7.4, BLD = below limit of detection; outline: as §2
Cytochrome P450 2C9 = Cytochrome P450 2C9 (Homo sapiens, UniProt P11712); assay: Inhibition of CYP2C9; assay type: ADME; outline: as §3
Sequence of Cytochrome P450 2C9 (P11712 whole entry): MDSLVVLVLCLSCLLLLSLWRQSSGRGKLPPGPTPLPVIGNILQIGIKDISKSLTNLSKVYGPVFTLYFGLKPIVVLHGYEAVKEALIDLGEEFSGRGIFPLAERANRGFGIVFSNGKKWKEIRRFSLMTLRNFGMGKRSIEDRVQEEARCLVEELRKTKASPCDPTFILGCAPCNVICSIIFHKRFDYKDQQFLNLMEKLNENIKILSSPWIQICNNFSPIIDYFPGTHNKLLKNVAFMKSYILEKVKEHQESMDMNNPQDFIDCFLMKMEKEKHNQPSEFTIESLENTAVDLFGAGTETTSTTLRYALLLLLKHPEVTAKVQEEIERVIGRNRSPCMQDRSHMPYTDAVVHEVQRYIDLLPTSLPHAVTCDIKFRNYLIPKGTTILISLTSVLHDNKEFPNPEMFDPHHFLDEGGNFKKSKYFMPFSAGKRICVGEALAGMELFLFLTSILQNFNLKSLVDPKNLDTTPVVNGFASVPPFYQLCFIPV

[7] = Half life in rat liver microsomes at 2 uM; assay type: ADME, Microsome

Row | Structure (SMILES) | EC50 (Hepatitis C virus) | IC50 [1] | Papp A→B [2] | half-life at 2 µM [3] | IC50 (Cytochrome P450 3A4) | IC50 [4] | logD [5] | solubility thermodynamic at 24 h [6] | IC50 (Cytochrome P450 2C19) | IC50 (Cytochrome P450 3A4; read-out: IC50) | permeability (Caco-2) | IC50 (Cytochrome P450 2C9) | half-life at 2 µM [7]
1 | CN(C)C(=O)Cn1c(-c2ccoc2)c(C2CCCCC2)c2ccc(C(=O)O)cc21 | 800 nM | > 250000 nM | 12.8 ×10⁻⁶ cm/s | 4.17 h | >= 26 uM | 20 nM | 1.45 | 240 µg/mL (≈ 608 µM) |  |  |  |  | 
2 | Cn1c(-c2ccoc2)c(C2CCCCC2)c2ccc(C(=O)O)cc21 | 4200 nM |  |  |  |  | 16 nM | 3.26 |  |  |  |  |  | 
3 | O=C(O)c1ccc2c(C3CCCCC3)c(-c3ccccc3)n(CC(=O)N3CCC(N4CCCC4)CC3)c2c1 | 380 nM | > 250000 nM | < 0.1 ×10⁻⁶ cm/s | 1.85 h |  | 40 nM |  | 47 µg/mL (≈ 91.5 µM) |  |  |  |  | 
4 | O=C(O)c1ccc2c(C3CCCCC3)c(-c3ccoc3)n(CC(=O)N3CCC(N4CCCC4)CC3)c2c1 | 380 nM | > 250000 nM | 1.4 ×10⁻⁶ cm/s | > 5 h |  | 20 nM |  | 79 µg/mL (≈ 157 µM) |  |  |  |  | 
5 | O=C(O)c1ccc2c(C3CCCCC3)c(-c3cccs3)n(CC(=O)N3CCC(N4CCCC4)CC3)c2c1 | 460 nM | > 250000 nM | 0.2 ×10⁻⁶ cm/s | > 5 h |  | 20 nM |  | 60 µg/mL (≈ 115 µM) | ≥ 11000 nM |  |  |  | 
6 | CCN1CCN(C(=O)Cn2c(-c3ccoc3)c(C3CCCCC3)c3ccc(C(=O)O)cc32)CC1 | 410 nM | > 250000 nM | 6.5 ×10⁻⁶ cm/s | > 5 h |  | 30 nM |  | 12 µg/mL (≈ 25.9 µM) |  | ≥ 16000 nM |  |  | 
7 | CC(C)N1CCN(C(=O)Cn2c(-c3ccoc3)c(C3CCCCC3)c3ccc(C(=O)O)cc32)CC1 | 830 nM | > 250000 nM | 7 ×10⁻⁶ cm/s | > 5 h |  | 40 nM |  | 18 µg/mL (≈ 37.7 µM) |  | ≥ 8000 nM |  |  | 
8 | CN(CCO)C(=O)Cn1c(-c2ccoc2)c(C2CCCCC2)c2ccc(C(=O)O)cc21 | 1500 nM | > 250000 nM |  | 4.58 h |  | 20 nM |  | 1300 µg/mL (≈ 3060 µM) |  |  | BLD |  | 
9 | O=C(O)c1ccc2c(C3CCCCC3)c(-c3ccoc3)n(CC(=O)N3CCOCC3)c2c1 | 600 nM | > 250000 nM | 5.2 ×10⁻⁶ cm/s | > 5 h |  | 30 nM |  | 105 µg/mL (≈ 241 µM) |  |  |  | ≥ 24000 nM | 4.8 h
